According to ChEMBL document CHEMBL2384939, “Synthesis of pyrazolo[1,5-a]pyrimidine linked aminobenzothiazole conjugates as potential anticancer agents” (Bioorg Med Chem Lett, 2013):
pIC50: −log10 of the molar value. Active and inactive are the calls of the source. The rule behind the calls is not given here.

Columns and labels:
RPMI-8226 = assay: Cytotoxicity against human RPMI8226 cells after 48 hrs by MTT assay; assay type: functional; conditions: RPMI-8226, 48 h
UO-31 = assay: Cytotoxicity against human UO31 cells after 48 hrs by MTT assay; assay type: functional; conditions: UO-31, 48 h
A549 [1] = assay: Induction of apoptosis in human A549 cells assessed as cytoplasmic condensation at 2 uM after 48 hrs by Hoechst staining assay; assay type: functional, cell-based
Outline: (§1)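 A549 cells (10,000 per 18-mm coverslip) grown 24 h, then given 2 µM compound for 48 h, with 0.001% DMSO vehicle and roscovitine controls. Hoechst 33258 (0.5 mg/mL) in 4% paraformaldehyde was added for 30 min. Randomly chosen fields were imaged by fluorescence microscopy and apoptotic cells scored manually by cytoplasmic condensation, apoptotic bodies and nuclear fragmentation.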

A498 = assay: Cytotoxicity against human A498 cells after 48 hrs by MTT assay; assay type: functional; conditions: A498, 48 h
IGROV-1 = assay: Cytotoxicity against human IGROV1 cells after 48 hrs by MTT assay; assay type: functional; conditions: IGROV-1, 48 h
BT-549 = assay: Cytotoxicity against human BT549 cells after 48 hrs by MTT assay; assay type: functional; conditions: BT-549, 48 h
OVCAR-4 = assay: Cytotoxicity against human OVCAR4 cells after 48 hrs by MTT assay; assay type: functional; conditions: OVCAR-4, 48 h
SF-295 = assay: Cytotoxicity against human SF295 cells after 48 hrs by MTT assay; assay type: functional; conditions: SF-295, 48 h
NCI-H322M = assay: Cytotoxicity against human NCI-H322M cells after 48 hrs by MTT assay; assay type: functional
NCI-H23 = assay: Cytotoxicity against human NCI-H23 cells after 48 hrs by MTT assay; assay type: functional; conditions: NCI-H23, 48 h
SNB-75 = assay: Cytotoxicity against human SNB75 cells after 48 hrs by MTT assay; assay type: functional; conditions: SNB-75, 48 h
HCT-116 = assay: Cytotoxicity against human HCT116 cells after 48 hrs by MTT assay; assay type: functional; conditions: HCT-116, 48 h
SF-539 = assay: Cytotoxicity against human SF539 cells after 48 hrs by MTT assay; assay type: functional; conditions: SF-539, 48 h
HOP-92 = assay: Cytotoxicity against human HOP92 cells after 48 hrs by MTT assay; assay type: functional; conditions: HOP-92, 48 h
MDA-MB-231 = assay: Cytotoxicity against human MDA-MB-231 cells after 48 hrs by MTT assay; assay type: functional; conditions: MDA-MB-231, 48 h
MOLT-4 = assay: Cytotoxicity against human MOLT4 cells after 48 hrs by MTT assay; assay type: functional; conditions: MOLT-4, 48 h
A549 [2] = assay: Induction of apoptosis in human A549 cells assessed as formation of apoptotic bodies at 2 uM after 48 hrs by Hoechst staining assay; assay type: functional, cell-based; outline: as §1
786-0 = assay: Cytotoxicity against human 786-0 cells after 48 hrs by MTT assay; assay type: functional; conditions: 786-0, 48 h
Malme-3M = assay: Cytotoxicity against human MALME-3M cells after 48 hrs by MTT assay; assay type: functional
[3] = Cytotoxicity against human EKVX cells after 48 hrs by MTT assay; assay type: functional
DU-145 = assay: Cytotoxicity against human DU145 cells after 48 hrs by MTT assay; assay type: functional, cell-based; conditions: DU-145, 48 h
Outline: (§2)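 MTT assay: […] were plated in DMEM with 10% FBS and incubated for 24 h at 37 °C under CO2. Compounds diluted in culture medium were added alongside a vehicle control for 48 h. MTT (10 µl of a 5 mg/ml stock) was added for a further 4 h. The supernatant was then removed, the formazan dissolved in DMSO, and absorbance read at 540 nm. IC50 was derived.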

M14 = assay: Cytotoxicity against human M14 cells after 48 hrs by MTT assay; assay type: functional; conditions: M14, 48 h
RXF 393 = assay: Cytotoxicity against human RXF393 cells after 48 hrs by MTT assay; assay type: functional; conditions: RXF 393, 48 h
ACHN = assay: Cytotoxicity against human ACHN cells after 48 hrs by MTT assay; assay type: functional, cell-based; outline: as §2
SK-MEL-5 = assay: Cytotoxicity against human SK-MEL-5 cells after 48 hrs by MTT assay; assay type: functional; conditions: SK-MEL-5, 48 h
[4] = Cytotoxicity against human NCI-ADR-RES cells after 48 hrs by MTT assay; assay type: functional
LOX IMVI = assay: Cytotoxicity against human LOXIMVI cells after 48 hrs by MTT assay; assay type: functional
CAKI-1 = assay: Cytotoxicity against human Caki1 cells after 48 hrs by MTT assay; assay type: functional; conditions: CAKI-1, 48 h
KM12 = assay: Cytotoxicity against human KM12 cells after 48 hrs by MTT assay; assay type: functional; conditions: KM12, 48 h
MDA-MB-435 = assay: Cytotoxicity against human MDA-MB-435 cells after 48 hrs by MTT assay; assay type: functional; conditions: MDA-MB-435, 48 h
SK-MEL-28 = assay: Cytotoxicity against human SK-MEL-28 cells after 48 hrs by MTT assay; assay type: functional; conditions: SK-MEL-28, 48 h

| SMILES | Activity (A549 [1]) | GI50 (A498) [µM] | GI50 (IGROV-1) [µM] | GI50 (BT-549) [µM] | GI50 (SF-295) [µM] | GI50 (NCI-H322M) [µM] | GI50 (NCI-H23) [µM] | GI50 (SNB-75) [µM] | GI50 (HCT-116) [µM] | GI50 (SF-539) [µM] | GI50 (HOP-92) [µM] | GI50 (MDA-MB-231) [µM] | Activity (A549 [2]) | GI50 (786-0) [µM] | GI50 (Malme-3M) [µM] | GI50 [3] [µM] | GI50 (DU-145) [µM] | pIC50 (DU-145) | GI50 (M14) [µM] | GI50 (RXF 393) [µM] | other results |
| --- | --- | --- | --- | --- | --- | --- | --- | --- | --- | --- | --- | --- | --- | --- | --- | --- | --- | --- | --- | --- | --- |
| O=C(Nc1nc2ccccc2s1)c1cc(-c2ccc(F)cc2)n2nc(-c3ccccc3)cc2n1 | Active | 1.8 | 4.3 | 2 | 4.1 | 5.8 | 2.8 | 1.7 | 2.7 | 2.6 | 1.6 | 2.3 | Active | 2.1 | 3.7 | 6.6 | 4.9 | 5.68 | 3.1 | 2.5 | GI50 (RPMI-8226): 5.5 µM; GI50 (UO-31): 1.9 µM; GI50 (OVCAR-4): 1.8 µM; GI50 (MOLT-4): 21 µM; GI50 (ACHN): 2.2 µM; pIC50 (ACHN): 5.46 |
| COc1cc(-c2cc(C(=O)Nc3nc4ccccc4s3)nc3cc(-c4ccccc4)nn23)cc(OC)c1OC | Active | 9.2 | 56 | 6.3 | 10.6 | 67.5 | 11.5 | 2.7 | 4.5 | 1.3 | 0.7 | 5.6 | Active | 2.5 | 12 | 42 | 65 | 5.50 | 2.3 | 6.2 | GI50 (SK-MEL-5): 13.8 µM; GI50 [4]: 19.6 µM; GI50 (LOX IMVI): 5.5 µM; GI50 (CAKI-1): 53.7 µM; GI50 (KM12): 22 µM; GI50 (MDA-MB-435): 2.6 µM; GI50 (SK-MEL-28): 3.3 µM; GI50 (ACHN): 45.7 µM; pIC50 (ACHN): 5.36 |
